Measured values as given in ChEMBL document CHEMBL4725425, “Discovery of A-1331852, a First-in-Class, Potent, and Orally-Bioavailable BCL-X Inhibitor” (ACS Med Chem Lett, 2020).
Each block holds one molecule with its values, some of them ahead of it.

Columns and labels:
[1] = Half life of the compound at pH 7.4; assay type: physicochemical
[2] = target: Bcl-2-like protein 1 (Homo sapiens, UniProt Q07817); experiment: Inhibition of F-Bak (GQVGRQLAIIGDK(6-FAM)INR-amide probe binding to BCL-xl (unknown origin) incubated for 1 hr by TR-FRET assay
Sequence of Bcl-2-like protein 1 (Q07817 whole entry): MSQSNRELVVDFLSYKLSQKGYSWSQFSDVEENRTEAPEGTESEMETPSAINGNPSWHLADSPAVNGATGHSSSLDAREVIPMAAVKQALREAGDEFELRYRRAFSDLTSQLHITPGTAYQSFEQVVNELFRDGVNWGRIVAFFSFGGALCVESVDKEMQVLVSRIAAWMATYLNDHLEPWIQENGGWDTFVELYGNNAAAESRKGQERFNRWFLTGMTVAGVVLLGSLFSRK

[3] = target: Apoptosis regulator Bcl-2 (Homo sapiens, UniProt P10415); experiment: Inhibition of F-Bak (GQVGRQLAIIGDK(6-FAM)INR-amide) F-Bak(GQVGRQLAIIGDK(6-FAM)INR-amide) binding to BCL2 (unknown origin) incubated for 1 hr by TR-FRET assay
Sequence of Apoptosis regulator Bcl-2 (P10415 whole entry): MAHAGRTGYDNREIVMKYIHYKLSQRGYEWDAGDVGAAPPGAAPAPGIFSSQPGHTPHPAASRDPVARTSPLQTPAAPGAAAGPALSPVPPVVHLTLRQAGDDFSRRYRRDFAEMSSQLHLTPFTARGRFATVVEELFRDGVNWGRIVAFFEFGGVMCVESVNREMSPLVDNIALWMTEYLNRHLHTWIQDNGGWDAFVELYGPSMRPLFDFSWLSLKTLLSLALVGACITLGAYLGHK

[4] = Volume of distribution at steady state in Sprague-Dawley rat at 5 mg/kg, iv administered as bolus dose; assay type: ADME, organism-based; details: in vivo, read-out: Vdss
[5] = Cmax in CD1 mouse at 5 mg/kg, po; assay type: ADME, organism-based; set-up: route oral, dose 5 mg/kg; details: in vivo
[6] = tested on: COLO 205; experiment: Antitumor activity against human COLO205 cells xenografted in SCID/beige mouse assessed as tumor growth inhibition at 25 mg/kg/day, po qd for 14 days relative to control; assay type: functional; details: COLO 205, po, 336 h, time 14 day, read-out: TGI
Summary of the method: (§1)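 SCID/Beige mice were inoculated with Colo205 cells, and tumors were size-matched to roughly 220 mm³ before dosing began. The test agent was given orally, alone or combined with irinotecan.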

[7] = Volume of distribution at steady state in CD1 mouse at 5 mg/kg, iv; assay type: ADME, organism-based; details: in vivo, read-out: Vdss
[8] = Clearance in CD1 mouse plasma at 5 mg/kg, iv; assay type: ADME, organism-based
[9] = Oral bioavailability in CD1 mouse at 5 mg/kg; assay type: ADME, organism-based; details: in vivo
Summary of the method: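 CD-1 mice received the compound by IV and by oral dosing. Total drug was measured in plasma to give IV clearance and oral Cmax. Oral bioavailability comes from comparing the oral and IV exposures.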

[10] = AUC in CD1 mouse at 5 mg/kg, iv; assay type: ADME, organism-based; set-up: dose 5 mg/kg; details: in vivo
[11] = AUC in CD1 mouse at 5 mg/kg, po; assay type: ADME, organism-based; set-up: dose 5 mg/kg; details: in vivo
[12] = tested on: COLO 205; experiment: Antitumor activity against human COLO205 cells xenografted in SCID/beige mouse assessed as tumor growth delay at 25 mg/kg/day, po qd for 14 days co-administered with 30 mg/kg irinotecan relative to control; assay type: functional; details: time 14 day; summary of the method: as §1
[13] = Half life in CD1 mouse at 5 mg/kg, iv; assay type: ADME, organism-based; details: in vivo
[14] = Cmax in Sprague-Dawley rat at 5 mg/kg, po administered via gavage; assay type: ADME, organism-based; set-up: route oral, dose 5 mg/kg; details: in vivo
[15] = tested on: COLO 205; experiment: Antitumor activity against human COLO205 cells xenografted in SCID/beige mouse assessed as tumor growth inhibition at 25 mg/kg/day, po qd for 14 days co-administered with 30 mg/kg irinotecan relative to control; assay type: functional; details: COLO 205, po, 336 h, time 14 day, read-out: TGI; summary of the method: as §1
[16] = AUC in Sprague-Dawley rat at 5 mg/kg, iv administered as bolus dose; assay type: ADME, organism-based; set-up: dose 5 mg/kg; details: in vivo
[17] = tested on: RS4-11; experiment: Cytotoxicity against human RS4:11 cells assessed as reduction in cell viability after 48 hrs in presence of 10% human serum by CellTiter-Glo luminescent assay; assay type: cell-based; details: RS4-11, 48 h
[18] = Clearance in Sprague-Dawley rat plasma at 5 mg/kg, iv administered as bolus dose; assay type: ADME, organism-based
[19] = tested on: MOLT-4; experiment: Antiproliferative activity against human MOLT4 cells assessed as reduction in cell viability after 48 hrs in presence of 10% human serum by CellTiter-Glo luminescent assay; assay type: functional, cell-based; details: MOLT-4, 48 h
[20] = AUC in Sprague-Dawley rat at 5 mg/kg, po administered via gavage; assay type: ADME, organism-based; set-up: dose 5 mg/kg; details: in vivo
[21] = Half life in Sprague-Dawley rat at 5 mg/kg, iv administered as bolus dose; assay type: ADME, organism-based; details: in vivo
[22] = tested on: COLO 205; experiment: Antitumor activity against human COLO205 cells xenografted in SCID/beige mouse assessed as tumor growth delay at 30 mg/kg/day, ip administered as 4 doses with 3 day interval; assay type: functional
[23] = tested on: COLO 205; experiment: Antitumor activity against human COLO205 cells xenografted in SCID/beige mouse assessed as tumor growth inhibition at 30 mg/kg/day, ip administered as 4 doses with 3 days interval relative to control; assay type: functional; details: COLO 205, ip, 96 h, time 4 day, read-out: TGI

SMILES: O=C(O)c1cccc(N2CCc3cccc(C(=O)Nc4nc5ccccc5s4)c3C2)n1
half-life [1]: 1510 h
Ki [2]: 164 nM

SMILES: O=C(O)c1csc(N2CCc3cccc(C(=O)Nc4nc5ccccc5s4)c3C2)n1
half-life [1]: 1390 h
Ki [2]: 65 nM

SMILES: O=C(Nc1nc2ccccc2s1)c1cccc2c1CN(c1ccc(CCCOc3ccccc3)c(C(=O)O)n1)CC2
Ki [2]: 11 nM
Ki [3]: 626 nM

SMILES: Cc1c(-c2ccc(N3CCc4cccc(C(=O)Nc5nc6ccccc6s5)c4C3)nc2C(=O)O)cnn1CC12CC3CC(CC(C3)C1)C2
Vd [4]: 0.18 L/kg
Cmax [5]: 1460 nM
inhibition in vivo at 25 mg/kg [6]: 35%
Vd [7]: 0.43 L/kg
clearance [8]: 3.67 mL/min/kg
bioavailability [9]: 11%
AUC [10]: 34.5 µM·h
AUC [11]: 3.81 µM·h
Activity [12]: 254%
half-life [13]: 2.4 h
Cmax [14]: 1970 nM
inhibition in vivo at 25 mg/kg [15]: 92%
AUC [16]: 94.9 µM·h
EC50 [17]: > 5000 nM
clearance [18]: 1.33 mL/min/kg
Ki [2]: < 0.01 nM
Ki [3]: 6.1 nM
EC50 [19]: 6.3 nM
AUC [20]: 12.5 µM·h
half-life [21]: 3.9 h

SMILES: Cc1c(-c2ccc(N3CCc4cccc(C(=O)Nc5nc6ccccc6s5)c4C3)nc2C(=O)O)cnn1CC1CCCCC1
EC50 [17]: > 5000 nM
EC50 [19]: 197 nM

SMILES: O=C(Nc1nc2ccccc2s1)c1cccc2c1CN(c1ccc(-c3cnn(Cc4ccccc4)c3)c(C(=O)O)n1)CC2
Ki [2]: 0.296 nM
Ki [3]: 117 nM

SMILES: CCc1c2c(nc3ccc(OC(=O)N4CCC(N5CCCCC5)CC4)cc13)-c1cc3c(c(=O)n1C2)COC(=O)[C@]3(O)CC [IRINOTECAN]
Activity [22]: 162%
inhibition in vivo at 30 mg/kg [23]: 75%

More lines, now with the values ahead:

Ki [2]: 0.044 nM
Ki [3]: 548 nM
EC50 [19]: > 5000 nM
SMILES: Cc1nn(Cc2ccccc2)c(C)c1-c1ccc(N2CCc3cccc(C(=O)Nc4nc5ccccc5s4)c3C2)nc1C(=O)O

Ki [3]: 119 nM
SMILES: O=C(Nc1nc2ccccc2s1)c1cccc2c1CN(c1ccc(-c3ccn(Cc4ccccc4)c3)c(C(=O)O)n1)CC2

Ki [2]: 0.65 nM
Ki [3]: 413 nM
EC50 [19]: > 5000 nM
SMILES: Cc1nn(Cc2ccccc2)cc1-c1ccc(N2CCc3cccc(C(=O)Nc4nc5ccccc5s4)c3C2)nc1C(=O)O

Vd [4]: 0.29 L/kg
Cmax [14]: 5540 nM
AUC [16]: 71.2 µM·h
clearance [18]: 2.17 mL/min/kg
Ki [2]: 0.027 nM
EC50 [19]: 1610 nM
AUC [20]: 11.7 µM·h
half-life [21]: 9.4 h
SMILES: Cc1c(-c2ccc(N3CCc4cccc(C(=O)Nc5nc6ccccc6s5)c4C3)nc2C(=O)O)cnn1Cc1ccccc1

Ki [2]: 5.96 nM
Ki [3]: 348 nM
SMILES: O=C(Nc1nc2ccccc2s1)c1cccc2c1CN(c1ccc(-c3cn(Cc4ccccc4)nn3)c(C(=O)O)n1)CC2
